Assays:
Format in all cases: functional
Settings in all cases: route intraperitoneal, in the assay text read “ip” for “po”
[1] = test system: Mus musculus; test: Inhibition of haloperidol-induced catalepsy in Swiss albino mouse at 100 mg/kg, […] 30 min prior to haloperidol challenge by bar test relative to haloperidol control
In short: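 Mice received compound at 100 mg/kg i.p. (in 0.5% gum acacia) 30 min before haloperidol 5 mg/kg i.p., n = 5. The bar test was run every 30 min over 3 h, and descent times were summed as CDT [3 h]. Haloperidol CDT minus vehicle CDT was set as 100% catalepsy, and % inhibition was calculated against it.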

[2] = test system: Mus musculus; test: Inhibition of haloperidol-induced catalepsy in Swiss albino mouse assessed as time elapsed until release of forepaw from bar at 100 mg/kg, […] 30 min prior to haloperidol challenge measured after 90 mins by bar test
In short: (§1)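 Adult male pathogen-free Swiss albino mice (18–25 g), n = 5 per group, each used once. Compounds at 100 mg/kg i.p. were given as a suspension in 0.5% gum acacia 30 min before haloperidol 5 mg/kg i.p. Forepaws were placed on a horizontal bar 9 cm high, and descent time was recorded every 30 min for 3 h. Testing ran at 23 ± 1 °C under 20 lux. Values are mean ± S.E.M.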

[3] = test system: Mus musculus; test: Inhibition of haloperidol-induced catalepsy in Swiss albino mouse assessed as time elapsed until release of forepaw from bar at 100 mg/kg, […] 30 min prior to haloperidol challenge measured after 30 mins by bar test; in short: as §1
[4] = test system: Mus musculus; test: Inhibition of haloperidol-induced catalepsy in Swiss albino mouse assessed as time elapsed until release of forepaw from bar at 100 mg/kg, […] 30 min prior to haloperidol challenge measured after 180 mins by bar test; in short: as §1
[5] = test system: Mus musculus; test: Inhibition of haloperidol-induced catalepsy in Swiss albino mouse assessed as time elapsed until release of forepaw from bar at 100 mg/kg, […] 30 min prior to haloperidol challenge measured after 120 mins by bar test; in short: as §1
[6] = test system: Mus musculus; test: Inhibition of haloperidol-induced catalepsy in Swiss albino mouse assessed as time elapsed until release of forepaw from bar at 100 mg/kg, […] 30 min prior to haloperidol challenge measured after 150 mins by bar test; in short: as §1
[7] = test system: Mus musculus; test: Inhibition of haloperidol-induced catalepsy in Swiss albino mouse assessed as time elapsed until release of forepaw from bar at 100 mg/kg, […] 30 min prior to haloperidol challenge measured after 60 mins by bar test; in short: as §1

SMILES | inhibition (INH) [1] | catalepsy descent time [2] | descent time [3] | Catalepsy duration (time to release forepaw from bar) [4] | catalepsy descent time [5] | Time to forepaw release from bar [6] | Catalepsy time (forepaw descent time) [7]
COc1ccc(NC(=S)Nc2ncnc3c2sc(=S)n3-c2ccccc2)cc1 | 43.1% | 1.72 min | 1.17 min | 2.22 min | 2.63 min | 2.87 min | 1.1 min
O=C(Nc1ccc([N+](=O)[O-])cc1)Nc1ncnc2c1sc(=S)n2-c1ccccc1 | 49.7% | 1.98 min | 0.883 min | 3.93 min | 2.08 min | 3.18 min | 1.32 min
CCn1c(=S)sc2c(NC(=O)Nc3ccccc3Cl)ncnc21 | 58.4% | 2.18 min | 2.12 min | 3.15 min | 2.62 min | 3.27 min | 2.3 min
CCn1c(=S)sc2c(NC(=O)Nc3ccc([N+](=O)[O-])cc3)ncnc21 | 68.1% | 3.23 min | 1.67 min | 3.85 min | 3.53 min | 3.5 min | 2.33 min
O=C(Nc1ccc(F)cc1)Nc1ncnc2c1sc(=S)n2-c1ccccc1 | 52.9% | 1.92 min | 1.42 min | 3.8 min | 2.63 min | 2.55 min | 1.9 min
N[C@@H](Cc1ccc(O)c(O)c1)C(=O)O [LEVODOPA] | 25.1% | 1.43 min | 0.317 min | 1.8 min | 1.47 min | 1.42 min | 0.633 min
Fc1ccccc1NC(=S)Nc1ncnc2c1sc(=S)n2-c1ccccc1 | 58.8% | 2.37 min | 1.3 min | 4.28 min | 2.67 min | 3.47 min | 1.65 min
CCn1c(=S)sc2c(NC(=S)Nc3ccc(OC)cc3)ncnc21 | 32.3% | 1.53 min | 0.433 min | 2.23 min | 1.9 min | 2.1 min | 0.717 min
S=C(Nc1ccccc1)Nc1ncnc2c1sc(=S)n2-c1ccccc1 | 51% | 1.25 min | 1.1 min | 3.62 min | 3.2 min | 3.6 min | 0.967 min
Fc1ccc(NC(=S)Nc2ncnc3c2sc(=S)n3-c2ccccc2)cc1 | 61.3% | 2.75 min | 1.25 min | 3.33 min | 3.25 min | 3.63 min | 2.15 min
S=C(Nc1ccc(Cl)cc1)Nc1ncnc2c1sc(=S)n2-c1ccccc1 | 62.6% | 2.55 min | 0.967 min | 4.47 min | 2.8 min | 3.48 min | 2.45 min
CCn1c(=S)sc2c(NC(=O)Nc3ccc(OC)cc3)ncnc21 | 43.3% | 1.9 min | 1.28 min | 2.38 min | 2.02 min | 2.3 min | 1.85 min
CCn1c(=S)sc2c(NC(=O)Nc3ccc(Cl)cc3)ncnc21 | 64.1% | 2.72 min | 1.07 min | 4.12 min | 2.53 min | 3.77 min | 2.88 min
O=C(Nc1ccc(Cl)cc1)Nc1ncnc2c1sc(=S)n2-c1ccccc1 | 65.3% | 2.32 min | 1.27 min | 4.03 min | 3.42 min | 3.43 min | 2.95 min
CCn1c(=S)sc2c(NC(=O)Nc3ccccc3[N+](=O)[O-])ncnc21 | 70.9% | 3.48 min | 1.7 min | 3.8 min | 3.3 min | 3.75 min | 2.8 min
O=[N+]([O-])c1ccc(NC(=S)Nc2ncnc3c2sc(=S)n3-c2ccccc2)cc1 | 47.5% | 2.18 min | 0.967 min | 2.65 min | 2.45 min | 2.68 min | 1.88 min
O=C(Nc1ccccc1)Nc1ncnc2c1sc(=S)n2-c1ccccc1 | 49.5% | 1.63 min | 0.75 min | 3.25 min | 2.23 min | 3.33 min | 2.13 min
O=C(Nc1ccccc1F)Nc1ncnc2c1sc(=S)n2-c1ccccc1 | 51.2% | 2.77 min | 1.38 min | 2.63 min | 2.35 min | 2.53 min | 2.1 min
COc1ccc(NC(=O)Nc2ncnc3c2sc(=S)n3-c2ccccc2)cc1 | 39% | 1.67 min | 0.95 min | 2.15 min | 2.25 min | 2.08 min | 1.53 min
O=C(Nc1ccccc1Cl)Nc1ncnc2c1sc(=S)n2-c1ccccc1 | 53% | 2.4 min | 1.27 min | 2.9 min | 2.78 min | 2.92 min | 1.97 min
CCn1c(=S)sc2c(NC(=O)Nc3ccc(F)cc3)ncnc21 | 55.1% | 1.88 min | 1.1 min | 3.95 min | 3.07 min | 3.12 min | 1.65 min
S=C(Nc1ccccc1Cl)Nc1ncnc2c1sc(=S)n2-c1ccccc1 | 62.6% | 3.08 min | 1.07 min | 3.97 min | 2.63 min | 4.02 min | 1.93 min
O=[N+]([O-])c1ccccc1NC(=S)Nc1ncnc2c1sc(=S)n2-c1ccccc1 | 45.4% | 1.15 min | 0.7 min | 3.87 min | 1.55 min | 3.9 min | 1.15 min
CCn1c(=S)sc2c(NC(=O)Nc3ccccc3)ncnc21 | 47.8% | 2.12 min | 0.817 min | 3.32 min | 2.4 min | 2.22 min | 2.03 min
O=C(Nc1ccccc1[N+](=O)[O-])Nc1ncnc2c1sc(=S)n2-c1ccccc1 | 44.8% | 2.02 min | 0.917 min | 2.95 min | 2.25 min | 2.93 min | 1.05 min
O=C(CCCN1CCC(O)(c2ccc(Cl)cc2)CC1)c1ccc(F)cc1 [HALOPERIDOL] | – | 4.55 min | 3.05 min | 5 min | 5 min | 5 min | 3.73 min
CCn1c(=S)sc2c(NC(=S)Nc3ccccc3)ncnc21 | 50.1% | 2.32 min | 1.22 min | 2.85 min | 2.33 min | 2.87 min | 1.92 min
CCn1c(=S)sc2c(NC(=O)Nc3ccccc3F)ncnc21 | 53.4% | 2.3 min | 1.12 min | 2.95 min | 2.88 min | 3.1 min | 1.98 min

Reference: ChEMBL document CHEMBL1154046, “Synthesis of some urea and thiourea derivatives of 3-phenyl/ethyl-2-thioxo-2,3-dihydrothiazolo[4,5-d]pyrimidine and their antagonistic effects on haloperidol-induced catalepsy and oxidative stress in mice” (2009)
